Test results reported in ChEMBL document CHEMBL1122519, “Bispyridinamines: a new class of topical antimicrobial agents as inhibitors of dental plaque” (1984).

How the values were obtained:
Staphylococcus aureus [1] = experiment: Minimum antimicrobial inhibitory concentration against Staphylococcus aureus; type: functional
In short: (§1)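 Serial twofold tube dilution in tryptose phosphate broth. Each compound was prepared as a 1000 μg/mL aqueous stock and diluted in double-strength broth, then 2×10^5 cells were added. Tubes were incubated aerobically at 37 °C for 24 h. The MIC was taken as the lowest concentration with no visible growth.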

Streptococcus mutans [2] = experiment: Compound is evaluated for the effect of saliva upon the antiplaque activity at 50% of saliva and at 0.025 percentage of compound; - = No plaque accumulation; type: functional, organism-based
In short: (§2)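 Hydroxylapatite plate antiplaque assay against S. mutans run for 48 h, with two 1-min exposures to aqueous compound per 24 h. Growth medium contained 0, 5 or 50% pooled human saliva (paraffin-stimulated, centrifuged, filtered, membrane-sterilized). Plaque was stained with FD&C Red No. 3 and graded none, slight or moderate. Staining potential was scored on plates run without inoculum and graded none or slight.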

Escherichia coli [3] = experiment: Minimum inhibitory concentration against Escherichia coli (Vogel); type: functional; in short: as §1
Streptococcus mutans [4] = experiment: Compound is evaluated for the effect of saliva upon the antiplaque activity at 50% of saliva and at 0.05 percentage of compound; - = No staining; type: functional, organism-based; in short: as §2
Streptococcus mutans [5] = experiment: Compound is evaluated for the effect of saliva upon the antiplaque activity at 0% of saliva and at 0.025 percentage of compound; - = No plaque accumulation; type: functional, organism-based; in short: as §2
Streptococcus mutans [6] = experiment: Minimum plaque inhibitory concentration using a standard test organism, Streptococcus mutans OMZ-61; type: functional, organism-based
In short: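 Ceramic hydroxylapatite plates were soaked twice for 1 min each in compound at […] (aqueous), air-dried and rinsed, then hung in sucrose beef-extract medium (pH 7.0) inoculated with late-log S. mutans OMZ-61. Incubation was anaerobic at 37 °C for 24 h, and treatment plus reinoculation were repeated for a second 24 h. Plaque was stained with 1% FD&C Red No. 3 and scored visually. The value is the lowest concentration giving no plaque while medium growth matched control.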

Escherichia coli [7] = experiment: Antimicrobial minimum inhibitory concentration against Escherichia coli AB1932-1; type: functional; in short: as §1
Streptococcus mutans [8] = experiment: Compound is evaluated for the effect of saliva upon the antiplaque activity at 50% of saliva and at 0.025 percentage of compound; - = No staining; type: functional, organism-based; in short: as §2
Streptococcus mutans [9] = experiment: Compound is evaluated for the inhibition of plaque-forming enzyme of Streptococcus mutans OMZ-61; type: functional
In short: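 S. mutans OMZ-61 was grown anaerobically at 37 °C for 24 h in glucose medium. The cell-free filtrate, adjusted to pH 5.5, served as the dextran/levan sucrase source. Reactions contained 3 μmol 14C-sucrose in citrate phosphate buffer pH 5.5 with 4% EtOH and ran 2 h at 37 °C. MeOH-insoluble polysaccharide was counted by scintillation. Compounds were tested at 50, 160 and 500 μg base/mL, with lower levels if needed, and I50 was read graphically.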

Klebsiella pneumoniae = experiment: Minimum inhibitory concentration against Klebsiella pneumonia 39645; type: functional; in short: as §1
Streptococcus mutans [10] = experiment: Compound is evaluated for the effect of saliva upon the antiplaque activity at 50% of saliva and at 0.05 percentage of compound; - = No plaque accumulation; type: functional, organism-based; in short: as §2
Streptococcus mutans [11] = experiment: Compound is evaluated for the effect of saliva upon the antiplaque activity at 0% of saliva and at 0.05 percentage of compound; + = Slight staining; type: functional, organism-based; in short: as §2
Pseudomonas aeruginosa [12] = experiment: Minimum antimicrobial inhibitory concentration against Pseudomonas aeruginosa MGH-2; type: functional; in short: as §1
Proteus mirabilis [13] = experiment: Minimum antimicrobial inhibitory concentration against Proteus mirabilis MGH-1; type: functional; in short: as §1
Streptococcus mutans [14] = experiment: Compound is evaluated for the effect of saliva upon the staining potential at 0% of saliva and at 0.01 percentage of compound; + = Slight staining; type: functional, organism-based; in short: as §2
Streptococcus mutans [15] = experiment: Compound is evaluated for the effect of saliva upon the antiplaque activity at 50% of saliva and at 0.01 percentage of compound; type: functional, organism-based; in short: as §2
Streptococcus mutans [16] = experiment: (§3) Compound is evaluated for the effect of saliva upon the antiplaque activity at 50% of saliva and at 0.01 percentage of compound; - = No staining; type: functional, organism-based; in short: as §2
Streptococcus mutans [17] = experiment: Compound is evaluated for the effect of saliva upon the antiplaque activity at 0% of saliva and at 0.025 percentage of compound; + = Slight staining; type: functional, organism-based; in short: as §2
Escherichia coli [18] = experiment: Antimicrobial minimum inhibitory concentration against Escherichia coli 100/B22; type: functional; in short: as §1
Streptococcus mutans [19] = experiment: (§4) Compound is evaluated for the effect of saliva upon the antiplaque activity at 0% of saliva and at 0.01 percentage of compound; - = No plaque accumulation; type: functional, organism-based; in short: as §2
Streptococcus mutans [20] = experiment: Compound is evaluated for the effect of saliva upon the antiplaque activity at 0% of saliva and at 0.05 percentage of compound; - = No plaque accumulation; type: functional, organism-based; in short: as §2
Streptococcus mutans [21] = experiment: Compound is evaluated for the growth inhibition of Streptococcus mutans OMZ-61; type: functional
Staphylococcus aureus [22] = experiment: Compound is evaluated for the antimicrobial minimum inhibitory concentration against Staphylococcus aureus (Smith); type: functional; in short: as §1
Pseudomonas aeruginosa [23] = experiment: Compound is evaluated for the antimicrobial minimum inhibitory concentration against Pseudomonas aeruginosa MGH-1; type: functional
Proteus mirabilis [24] = experiment: Compound is evaluated for the antimicrobial minimum inhibitory concentration against Proteus mirabilis MGH-1; type: functional; in short: as §1
Streptococcus mutans [25] = experiment: Compound is evaluated for minimum plaque inhibitory concentration using a standard test organism, Streptococcus mutans OMZ-61; type: functional
In short: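 S. mutans OMZ-61 in pH 7.0 beef extract–trypticase medium with 0.5% sucrose. Sterile ceramic hydroxylapatite plates got two 1-min soaks in 0.1–0.001% compound, each followed by 1-min air-drying, then a 5-min water rinse. Plates were put in inoculated medium at 37 °C anaerobically for 24 h. The cycle was repeated for a second 24 h. Plaque was stained with 1% FD&C Red No. 3. Value is the lowest concentration completely preventing plaque.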

[26] = Compound is evaluated for stain index; type: functional
In short: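 Ratio of the minimum concentration staining a plaque-free ceramic hydroxylapatite plate to the minimum plaque-inhibiting concentration, both run under the same conditions. Plates got two 1-min soaks (0.1–0.001%), each followed by air-drying, then a water rinse. They were then held 24 h anaerobically at 37 °C in sucrose beef-extract medium, with or without S. mutans OMZ-61, repeated once. Staining was 1-min 1% FD&C Red No. 3, scored visually.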

Streptococcus mutans [27] = experiment: Compound is evaluated for minimal bactericidal concentration against plaque formation for Streptococcus mutans; type: functional, organism-based
In short: (§5)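 Preformed in vitro plaques of S. mutans NCTC 10449 or A. viscosus M-100 were grown on ceramic hydroxylapatite under anaerobic conditions at 37 °C in sucrose-supplemented medium. Plaques were immersed for 30 min at 37 °C in compound at 0.3–20 mM, rinsed, and moved to broth containing bromocresol purple. Kill was judged by no acid production, no turbidity increase and no growth on plating at 48 h. Plaques were run in quadruplicate.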

Actinomyces viscosus = experiment: Compound is evaluated for minimal bactericidal concentration against plaque formation for Actinomyces viscosus; type: functional, organism-based; in short: as §5
Streptococcus mutans [28] = experiment: Compound is evaluated for the effect of saliva upon the antiplaque activity at 0% of saliva and at 0.1 percentage of compound; - = No staining; type: functional, organism-based
In short: (§6)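 Hydroxylapatite plates were treated twice daily with 1-min exposures to aqueous compound (0.001–0.1%), air-dried and rinsed. They were then incubated anaerobically at 37 °C with S. mutans in sucrose medium for 48 h. The medium held 0, 5 or 50% pooled, centrifuged, filter-sterilised human saliva. Plaque and plate staining were scored visually after FD&C Red No. 3 dye. Staining was scored on plates run without organism.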

Streptococcus mutans [29] = experiment: Compound is evaluated for the effect of saliva upon the antiplaque activity at 0% of saliva and at 0.005 percentage of compound; - = No plaque accumulation; type: functional, organism-based; in short: as §6
Streptococcus mutans [30] = experiment: Compound is evaluated for the effect of saliva upon the antiplaque activity at 5% of saliva and at 0.01 percentage of compound; + = Slight plaque accumulation; type: functional, organism-based; in short: as §6
Streptococcus mutans [31] = experiment: Compound is evaluated for the effect of saliva upon the antiplaque activity at 0% of saliva and at 0.001 percentage of compound; - = No plaque accumulation; type: functional, organism-based; in short: as §6
Streptococcus mutans [32] = experiment: Compound is evaluated for the effect of saliva upon the antiplaque activity at 0% of saliva and at 0.005 percentage of compound; + = Slight staining; type: functional, organism-based; in short: as §6
Streptococcus mutans [33] = experiment: Compound is evaluated for the effect of saliva upon the antiplaque activity at 50% of saliva and at 0.01 percentage of compound; + = Slight plaque accumulation; type: functional, organism-based; in short: as §6
Streptococcus mutans [34] = experiment: Compound is evaluated for the effect of saliva upon the antiplaque activity at 50% of saliva and at 0.005 percentage of compound; - = No staining; type: functional, organism-based; in short: as §6
Streptococcus mutans [35] = experiment: as §3; type: functional, organism-based; in short: as §6; remark: listed apart in the source
Streptococcus mutans [36] = experiment: Compound is evaluated for the effect of saliva upon the antiplaque activity at 0% of saliva and at 0.01 percentage of compound; + = Slight staining; type: functional, organism-based; in short: as §6
Streptococcus mutans [37] = experiment: Compound is evaluated for the effect of saliva upon the antiplaque activity at 5% of saliva and at 0.01 percentage of compound; - = No staining; type: functional, organism-based; in short: as §6
Streptococcus mutans [38] = experiment: Compound is evaluated for the effect of saliva upon the antiplaque activity at 0% of saliva and at 0.1 percentage of compound; - = No plaque accumulation; type: functional, organism-based; in short: as §6
Streptococcus mutans [39] = experiment: Compound is evaluated for the effect of saliva upon the antiplaque activity at 50% of saliva and at 0.1 percentage of compound; - = No staining; type: functional, organism-based; in short: as §6
Streptococcus mutans [40] = experiment: as §4; type: functional, organism-based; in short: as §6; remark: listed apart in the source
Streptococcus mutans [41] = experiment: Compound is evaluated for the effect of saliva upon the antiplaque activity at 5% of saliva and at 0.005 percentage of compound; + = Slight plaque accumulation; type: functional, organism-based; in short: as §6
Streptococcus mutans [42] = experiment: Compound is evaluated for the effect of saliva upon the staining potential at 0% of saliva and at 0.001 percentage of compound; - = No staining; type: functional, organism-based; in short: as §6
Streptococcus mutans [43] = experiment: Compound is evaluated for the effect of saliva upon the antiplaque activity at 50% of saliva and at 0.1 percentage of compound; + = Slight plaque accumulation; type: functional, organism-based; in short: as §6

CCCCC(CC)CNC(=N)NC(=N)NCCCCCCNC(=N)NC(=N)NCC(CC)CCCC.Cl.Cl (stereo unspecified) [ALEXIDINE DIHYDROCHLORIDE]
MIC (Staphylococcus aureus [1]): 0.5 µg/mL
Plaque accum (Streptococcus mutans [2]): No plaque accumulation
MIC (Escherichia coli [3]): 2 µg/mL
Staining potential (Streptococcus mutans [4]): No staining
Plaque accum (Streptococcus mutans [5]): No plaque accumulation
Concentration (Streptococcus mutans [6]): 0.005%
MIC (Escherichia coli [7]): 1 µg/mL
Staining potential (Streptococcus mutans [8]): No staining
I50 (Streptococcus mutans [9]): 156 (ug of base) ml-1
MIC (Klebsiella pneumoniae): 3.9 µg/mL
Plaque accum (Streptococcus mutans [10]): No plaque accumulation
Staining potential (Streptococcus mutans [11]): No staining
MIC (Pseudomonas aeruginosa [12]): 15.6 µg/mL
MIC (Proteus mirabilis [13]): 31.3 µg/mL
Staining potential (Streptococcus mutans [14]): No staining
Plaque accum (Streptococcus mutans [15]): No plaque accumulation
Staining potential (Streptococcus mutans [16]): No staining
Staining potential (Streptococcus mutans [17]): No staining
MIC (Escherichia coli [18]): 1 µg/mL
Plaque accum (Streptococcus mutans [19]): No plaque accumulation
Plaque accum (Streptococcus mutans [20]): No plaque accumulation
MIC (Streptococcus mutans [21]): 0.5 (ug of base) ml-1

Br.Br.N=c1ccn(CCCCCCn2ccc(=N)cc2)cc1
MIC (Escherichia coli [3]): 500 µg/mL
MIC (Klebsiella pneumoniae): > 500 µg/mL
MIC (Staphylococcus aureus [22]): 250 µg/mL
MIC (Pseudomonas aeruginosa [23]): > 500 µg/mL
MIC (Proteus mirabilis [24]): > 500 µg/mL
Min plague Inhibitory (Streptococcus mutans [25]): >1%

Br.Br.CCCCCCCCN=c1ccn(CCCCCCCCCCCCCCn2ccc(=NCCCCCCCC)cc2)cc1
MIC (Staphylococcus aureus [1]): 1 µg/mL
MIC (Escherichia coli [3]): 7.8 µg/mL
Concentration (Streptococcus mutans [6]): 0.005%
MIC (Escherichia coli [7]): 3.9 µg/mL
MIC (Klebsiella pneumoniae): 7.8 µg/mL
Stain index [26]: 2
MIC (Pseudomonas aeruginosa [12]): 3.9 µg/mL
MIC (Proteus mirabilis [13]): 3.9 µg/mL
MIC (Escherichia coli [18]): 3.9 µg/mL
Concentration (Streptococcus mutans [27]): 1.3 mM
Concentration (Actinomyces viscosus): 2.6 mM

CCCCCCCCCCCCCCCC[n+]1ccccc1.[Cl-]
Staining potential (Streptococcus mutans [28]): No staining
Plaque accum (Streptococcus mutans [29]): No plaque accumulation
Plaque accum (Streptococcus mutans [30]): No plaque accumulation
I50 (Streptococcus mutans [9]): 95 (ug of base) ml-1
Plaque accum (Streptococcus mutans [31]): No plaque accumulation
Staining potential (Streptococcus mutans [32]): No staining
Plaque accum (Streptococcus mutans [33]): No plaque accumulation
Staining potential (Streptococcus mutans [34]): No staining
Staining potential (Streptococcus mutans [35]): No staining
Staining potential (Streptococcus mutans [36]): No staining
Staining potential (Streptococcus mutans [37]): No staining
Plaque accum (Streptococcus mutans [38]): No plaque accumulation
Staining potential (Streptococcus mutans [39]): No staining
Plaque accum (Streptococcus mutans [40]): No plaque accumulation
Plaque accum (Streptococcus mutans [41]): No plaque accumulation
Staining potential (Streptococcus mutans [42]): No staining
Plaque accum (Streptococcus mutans [43]): No plaque accumulation
